# Variants at the floor of the assay were thinned out.
# B1: tRNA (parent)
# chain: GUUCCGUUGGCGUAAUGGUAACGCGUCUCCCUCCUAAGGAGAAGACUGCGGGUUCGAGUCCCGUACGGAACG
# Variants of: B1
# Experiment: yeast fitness relative to wild type (ratio to wild type); higher = fitter; tRNA-Arg(CCU), competitive growth, 37 C, YPD
# How it was run: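 A pool of Saccharomyces cerevisiae strains, each with a tRNA-Arg(CCU) gene variant at the native genomic locus, was competed in YPD at 37°C for 24 hours across six parallel replicates. The variants had been chemically synthesised at a 3% per-site mutation rate over 69 sites, and gene amplicons before and after competition were read by 100-nucleotide paired-end sequencing. Darwinian fitness relative to wild type rested on changes in genotype frequencies. Genotypes required ≥ 100 starting reads, and estimates < 0.5 were set to 0.5.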
row,Variant,yeast fitness
1,C27A A57G G63A,0.551
2,U26C C30G C34A C49G G50A U64A,≤ 0.5
3,U26C C33U U53A C66A,≤ 0.5
4,C27A C31U A43G C61U A65C,0.501
5,U26C C27U A57G,0.725
6,U26A U64G A65U A69C,≤ 0.5
7,U26A C27U,0.919
8,C27A A43U U64C,0.628
9,C27A U35A G48A U59C,0.567
10,U26C U28A A65U,0.524
11,U26C C31U,1.07
12,U26C C31G,0.875
13,C27A G39C,0.616
14,U26A G41C A65G G67A,≤ 0.5
15,U26G G63A,0.919
16,U26C U35C U64G A65G C66G,≤ 0.5
17,U26C C27G C33G A37U G41A A57G C62G,≤ 0.5
18,U26G G50C C66U,≤ 0.5
19,U26C U32C U47A,≤ 0.5
20,C27A A57C C62U,0.531
21,C27A G41C C66U,0.689
22,U26G C46G,0.807
23,U26G G51A,0.598
24,U26C A36C C62A,≤ 0.5

row,Variant,yeast fitness
1,U26C G41C,0.947
2,U26C C49A G67A,≤ 0.5
3,U26A C33A C34G,0.644
4,U26C C33U G52C,0.609
5,U26G A45G C46U U53G,0.599
6,U26G A45C,0.795
7,U26A C30A C34A G48C,0.583
8,U26G A36U,0.714
9,U26G C27G A57C,0.558
10,U26C U35G G50A C62U,≤ 0.5
11,U26C G67U,0.696
12,U26C C31U A43G,1.12
13,C27A C46A C66U,0.704
14,C27A G50C C62G C66U,0.606
15,C27A A36G G68A,≤ 0.5
16,U26A G48A C62A,0.605
17,U26A C31U A65C,0.691
18,U26A G52C,0.645
19,C27A U28C A37C,≤ 0.5
20,C27A A43C C66U,0.709
21,C27A U28G,0.66
22,C27A U28A,0.841
23,U26A C46A C62G,0.797
24,U26A C49G G56U,≤ 0.5

row,Variant,yeast fitness
1,C27A C62U,0.815
2,U26A U64A,0.788
3,C27A A70C,0.787
4,C27A A70U,0.962
5,U26A C29G A43G A45U,≤ 0.5
6,U26A C33A A45C A65U G67C,≤ 0.5
7,U26C A45C,0.857
8,U26G A37C,0.652
9,U26C A37U,0.702
10,U26G U35C G63A A70G,≤ 0.5
11,C27A A42C G68C,≤ 0.5
12,U26C C27U C62A,0.658
13,U26C U32C C33G A42C C49G G58C C62G,≤ 0.5
14,C27A A37G U53A,≤ 0.5
15,C27A C30G A42C C61G,1.01
16,U26G G51C G58C,0.54
17,U26A A45U,1.03
18,U26C G63A,0.916
19,U26C C27G C60G C62U,0.624
20,U26C C27G A69C,≤ 0.5
21,U26C U47A,0.721
22,U26C U28C C29G C34A,≤ 0.5
23,U26A C29U C33U C62G,1.09
24,U26C A43U A70U,0.707

row,Variant,yeast fitness
1,U26G U47A,0.811
2,U26C A37U U47C U54A,≤ 0.5
3,C27A A45U,0.839
4,U26G C55G U59A U64G,≤ 0.5
5,C27A C34G A40G,0.666
6,U26C C31A A42U,0.9
7,C27A A65G C66U,0.772
8,U26C A57G,0.984
9,U26C A57U,0.793
10,U26C A43U G63A,0.658
11,U26C C30G C61U,≤ 0.5
12,C27A A69U,0.846
13,C27A G38A,0.798
14,U26A A43U A65U,0.618
15,U26A G51A,0.769
16,U26C G39A U59A C60G C62U,≤ 0.5
17,U26A U35C G68A,0.631
18,C27A G58A C66G,0.512
19,C27A C31G C60G,0.537
20,U26A C33U U53C,0.54
21,U26C C27G C34G G67A,≤ 0.5
22,C27A G38U A45G G48C,≤ 0.5
23,U26C G51A,0.774
24,U26C C29A A36C,≤ 0.5

row,Variant,yeast fitness
1,U26A A65C,0.946
2,U26C C46A U47G G50A C61A G67A,≤ 0.5
3,U26C U28A,0.727
4,U26C U28C,0.81
5,U26A U28A C30G,0.584
6,C27A A37C G44A U53G,≤ 0.5
7,U26G U53A G56C G63A,≤ 0.5
8,U26A C27U A65G A69G,0.669
9,U26C A40G,1.03
10,C27A A37C C62G,≤ 0.5
11,U26G G56A,0.919
12,U26A C30A A37C A43U G51C,0.595
13,C27A C61A G67C,≤ 0.5
14,U26C C30U C61A,0.571
15,U26G C27U C49U C66U,0.577
16,U26C A37G G67C,0.614
17,C27A G58C U64G,≤ 0.5
18,U26G C61U G67A,≤ 0.5
19,U26C G56C A65G,≤ 0.5
20,U26G U28A A45C,≤ 0.5
21,U26A A57C C61G G67A A69U,≤ 0.5
22,U26A U54A,0.589
23,U26G C29G A45C,≤ 0.5
24,U26C U32C,0.874

row,Variant,yeast fitness
1,C27A G39A A57G G68A,≤ 0.5
2,U26C A40G C49U,0.502
3,C27A C61A,0.67
4,C27A A37C G68A,≤ 0.5
5,C27A A45U C60G G63A A65U C66U,≤ 0.5
6,C27A U35C,0.735
7,C27A U35A,0.662
8,C27A C60G U64C,0.779
9,C27A G56C C66G,≤ 0.5
10,C27A C60U C61G A65G,0.598
11,U26G G68C,0.596
12,U26G G68A,0.824
13,U26G A42U,0.795
14,C27A A37U C61U,≤ 0.5
15,U26A U54A C55U,≤ 0.5
16,U26A U54A G58A,≤ 0.5
17,U26A A43G A69C,0.649
18,U26G A45U G50A,0.535
19,C27A A42G G44C C66U,≤ 0.5
20,U26G C29U A65U,≤ 0.5
21,C27A A40G A69U,0.582
22,U26A C60A,0.787
23,U26G G51A A65G,0.599
24,C27A C31A G52A G58C C62A,≤ 0.5

row,Variant,yeast fitness
1,C27A A36G C61U,≤ 0.5
2,C27A C29A C49A,≤ 0.5
3,U26A C30G A37C U59A,≤ 0.5
4,C27A C61G G67A,≤ 0.5
5,C27A C31U A43U,0.961
6,U26A A57C,0.64
7,U26C A45U G68C,≤ 0.5
8,U26C C33U A40U,≤ 0.5
9,C27A U28A G41A G48A,0.75
10,U26A A57C A70U,≤ 0.5
11,C27A G41C A43C C66U,0.517
12,U26G C30U U32G G52C,≤ 0.5
13,U26G C27G U47A U54C C62U,≤ 0.5
14,U26G C49U,0.974
15,U26G C31U G68C,0.636
16,C27A G58C A69C,0.719
17,C27A U32G G51A G56C,≤ 0.5
18,C27A C34A,0.68
19,C27A U32C A42C C46U C62U,≤ 0.5
20,C27A C30G G41C,≤ 0.5
21,C27A,0.997
22,C27A A36G A43G C55U C60U,≤ 0.5
23,C27A C30G G41C C61G C62U C66U A69U,≤ 0.5
